Numbered stars: 1 amine (or outer) side, 2 acyl side, 3 side chain; on linkers, the order of the positions; unused ones are H or OH. Bridge positions count the residues as written; N and C are the ends. Square brackets hold non-standard residues; d marks the D form. Peptide text beside a SMILES is read from it. ξ: configuration not given here. ξβ3hPhg = O=C(CC(N[*:1])c1ccccc1)[*:2]; ξPhg = NC(C(=O)O)c1ccccc1; βAla = NCCC(=O)O
Test system: not listed separately
Experiment: Serum stability assay
Type: in vitro ADME
Conditions: human serum, 37 °C; mutant vs parent L2β or D4β
Summary of the method: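 Test peptides (parents plus Ala, backbone-shortening and sidechain-deletion mutants) incubated in human serum at 37 °C for up to 72 h. Percentage of remaining peptide over time estimated by LC/MS, and half-life (t1/2) derived from the decay.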

Row | SMILES | fold lower t1/2 than the parent peptide
1 | CC(C)[C@@H]1NC(=O)[C@H](CCCNC(=N)N)NC(=O)[C@H](Cc2ccc(O)cc2)NC(=O)[C@H](C(C)C)NC(=O)[C@H](C(C)C)NC(=O)[C@H](CCCNC(=N)N)NC(=O)[C@H](CC(=O)O)NC(=O)[C@H](CC(=O)O)NC(=O)CNC(=O)[C@H](Cc2ccc(O)cc2)NC(=O)[C@H](Cc2ccc(O)cc2)NC(=O)[C@H](Cc2ccccc2)NC(=O)[C@@H](Cc2ccc(O)cc2)NC(=O)CSC[C@@H](C(=O)NCC(N)=O)NC(=O)CC(c2ccccc2)NC1=O (stereo partly drawn) [D4α.1] ({CH2CO}-[dY]FYYGDDRVVYRV[ξβ3hPhg]CG-NH2; thioether N-15) | 2 fold
2 | CC(C)C[C@@H]1NC(=O)[C@H](C)NC(=O)[C@H](CC(C)C)NC(=O)[C@H](Cc2ccc(O)cc2)NC(=O)CSC[C@@H](C(=O)NCC(N)=O)NC(=O)[C@H](Cc2ccc(O)cc2)NC(=O)[C@H](CC(C)C)NC(=O)[C@H](Cc2ccc(O)cc2)NC(=O)[C@H](CCCNC(=N)N)NC(=O)[C@H](CC(N)=O)NC(=O)[C@@H]2CCCN2C(=O)[C@H](C)NC(=O)[C@H](CCCNC(=N)N)NC(=O)[C@H](CCCNC(=N)N)NC(=O)[C@H](C)NC(=O)[C@H](Cc2ccc(O)cc2)NC1=O [L2A] ({CH2CO}-YLALYARRAPNRYLYCG-NH2; thioether N-16) | approximately 10 fold
3 | CC(C)[C@@H]1NC(=O)[C@H](CCCNC(=N)N)NC(=O)[C@H](Cc2ccc(O)cc2)NC(=O)[C@H](C(C)C)NC(=O)[C@H](C(C)C)NC(=O)[C@H](CCCNC(=N)N)NC(=O)[C@H](CC(=O)O)NC(=O)[C@H](CC(=O)O)NC(=O)[C@H](C)NC(=O)[C@H](Cc2ccc(O)cc2)NC(=O)[C@H](Cc2ccc(O)cc2)NC(=O)[C@H](Cc2ccccc2)NC(=O)[C@@H](Cc2ccc(O)cc2)NC(=O)CSC[C@@H](C(=O)NCC(N)=O)NC(=O)CC(c2ccccc2)NC1=O (stereo partly drawn) [D4A.1] ({CH2CO}-[dY]FYYADDRVVYRV[ξβ3hPhg]CG-NH2; thioether N-15) | 26 fold
4 | CC(C)[C@@H]1NC(=O)[C@H](CCCNC(=N)N)NC(=O)[C@H](Cc2ccc(O)cc2)NC(=O)[C@H](C(C)C)NC(=O)[C@H](C(C)C)NC(=O)[C@H](CCCNC(=N)N)NC(=O)[C@H](CC(=O)O)NC(=O)[C@H](CC(=O)O)NC(=O)CCNC(=O)[C@H](Cc2ccc(O)cc2)NC(=O)[C@H](Cc2ccc(O)cc2)NC(=O)[C@H](Cc2ccccc2)NC(=O)[C@@H](Cc2ccc(O)cc2)NC(=O)CSC[C@@H](C(=O)NCC(N)=O)NC(=O)[C@H](C)NC1=O [D4A.2] ({CH2CO}-[dY]FYY[βAla]DDRVVYRVACG-NH2; thioether N-15) | 2.6 fold

Target: hEGF–hEGFR interaction (Homo sapiens, UniProt P00533)
Sequence (P00533 25-645 limits assumed): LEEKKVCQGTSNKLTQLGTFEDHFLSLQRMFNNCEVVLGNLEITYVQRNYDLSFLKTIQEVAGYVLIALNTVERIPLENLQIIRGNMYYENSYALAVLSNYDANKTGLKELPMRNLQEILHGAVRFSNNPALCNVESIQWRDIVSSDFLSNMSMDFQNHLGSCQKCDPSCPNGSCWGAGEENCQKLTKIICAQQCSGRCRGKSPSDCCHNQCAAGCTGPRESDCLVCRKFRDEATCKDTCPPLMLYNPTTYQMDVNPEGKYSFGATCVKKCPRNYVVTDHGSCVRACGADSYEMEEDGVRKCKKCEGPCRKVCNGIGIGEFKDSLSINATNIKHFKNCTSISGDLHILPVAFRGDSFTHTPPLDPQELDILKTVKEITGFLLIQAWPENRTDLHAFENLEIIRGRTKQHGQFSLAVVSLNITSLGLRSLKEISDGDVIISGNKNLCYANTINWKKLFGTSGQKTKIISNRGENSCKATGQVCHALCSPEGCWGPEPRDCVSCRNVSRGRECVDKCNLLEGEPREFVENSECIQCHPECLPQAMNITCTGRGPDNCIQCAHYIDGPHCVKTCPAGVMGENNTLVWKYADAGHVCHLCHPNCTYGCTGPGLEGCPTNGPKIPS
Experiment: hEGFR inhibition assay using AlphaLISA
Type: biochemical
Conditions: not given

Row | SMILES | PPI inhibitory activity against hEGF–hEGFR interaction (in words)
5 | CC(C)C[C@H](NC(=O)CNC(=O)[C@H](CCCNC(=N)N)NC(=O)CC(NC(=O)[C@@H]1CSCC(=O)N[C@H](Cc2ccc(O)cc2)C(=O)N[C@@H](C(C)C)C(=O)N[C@@H](Cc2ccc(O)cc2)C(=O)N1)c1ccccc1)C(=O)N[C@@H](CC(=O)O)C(=O)N1CCC[C@H]1C(=O)N[C@@H](CCCNC(=N)N)C(=O)N[C@@H](CC(C)C)C(=O)N[C@@H](CO)C(=O)N[C@@H](CCCNC(=N)N)C(=O)N[C@@H](Cc1ccccc1)C(=O)N[C@@H](CO)C(=O)NCC(N)=O (stereo partly drawn) [D2β, ^AcyVYC^βXRGLDPRLSRFSG-NH2] ({CH2CO}-[dY]VYC[ξβ3hPhg]RGLDPRLSRFSG-NH2; thioether N-4) | no inhibitory activity
6 | CC(C)[C@@H]1NC(=O)[C@H](CCCNC(=N)N)NC(=O)[C@H](Cc2ccc(O)cc2)NC(=O)[C@H](C(C)C)NC(=O)[C@H](C(C)C)NC(=O)[C@H](CCCNC(=N)N)NC(=O)[C@H](CC(=O)O)NC(=O)[C@H](CC(=O)O)NC(=O)CNC(=O)[C@H](Cc2ccc(O)cc2)NC(=O)[C@H](Cc2ccc(O)cc2)NC(=O)[C@H](Cc2ccccc2)NC(=O)[C@@H](Cc2ccc(O)cc2)NC(=O)CSC[C@@H](C(=O)NCC(N)=O)NC(=O)C(c2ccccc2)NC1=O (stereo partly drawn) [D4α, ^AcyFYYGDDRVVYRVXCG-NH2] ({CH2CO}-[dY]FYYGDDRVVYRV[ξPhg]CG-NH2; thioether N-15) | complete loss of the activity
7 | CC(C)[C@@H]1NC(=O)[C@H](CCCNC(=N)N)NC(=O)[C@H](Cc2ccc(O)cc2)NC(=O)[C@H](C(C)C)NC(=O)[C@H](C(C)C)NC(=O)[C@H](CCCNC(=N)N)NC(=O)[C@H](CC(=O)O)NC(=O)[C@H](CC(=O)O)NC(=O)[C@H](C)NC(=O)[C@H](Cc2ccc(O)cc2)NC(=O)[C@H](Cc2ccc(O)cc2)NC(=O)[C@H](Cc2ccccc2)NC(=O)[C@@H](Cc2ccc(O)cc2)NC(=O)CSC[C@@H](C(=O)NCC(N)=O)NC(=O)[C@H](C)NC1=O [D4A] ({CH2CO}-[dY]FYYADDRVVYRVACG-NH2; thioether N-15) | complete loss of the activity

Same assay, conditions: mutant vs parent L2β, D3β or D4β

Row | SMILES | fold increase of IC50 compared to the parent peptide
8 | CC(C)C[C@@H]1NC(=O)CC(c2ccccc2)NC(=O)[C@H](CC(C)C)NC(=O)[C@H](Cc2ccc(O)cc2)NC(=O)CSC[C@@H](C(=O)NCC(N)=O)NC(=O)[C@H](Cc2ccc(O)cc2)NC(=O)[C@H](CC(C)C)NC(=O)[C@H](Cc2ccc(O)cc2)NC(=O)[C@H](CCCNC(=N)N)NC(=O)[C@H](CC(N)=O)NC(=O)[C@@H]2CCCN2C(=O)CC(c2ccccc2)NC(=O)[C@H](CCCNC(=N)N)NC(=O)[C@H](CCCNC(=N)N)NC(=O)C(c2ccccc2)NC(=O)[C@H](Cc2ccc(O)cc2)NC1=O (stereo partly drawn) [L2α.2, ^AcYL^βXLYXRR^βXPNRYLYCG-NH2] ({CH2CO}-YL[ξβ3hPhg]LY[ξPhg]RR[ξβ3hPhg]PNRYLYCG-NH2; thioether N-16) | 460 fold
9 | CC(C)C[C@@H]1NC(=O)CC(c2ccccc2)NC(=O)[C@H](CC(C)C)NC(=O)[C@H](Cc2ccc(O)cc2)NC(=O)CSC[C@@H](C(=O)NCC(N)=O)NC(=O)[C@H](Cc2ccc(O)cc2)NC(=O)[C@H](CC(C)C)NC(=O)[C@H](Cc2ccc(O)cc2)NC(=O)[C@H](CCCNC(=N)N)NC(=O)[C@H](CC(N)=O)NC(=O)[C@@H]2CCCN2C(=O)CC(c2ccccc2)NC(=O)[C@H](CCCNC(=N)N)NC(=O)[C@H](CCCNC(=N)N)NC(=O)CCNC(=O)[C@H](Cc2ccc(O)cc2)NC1=O (stereo partly drawn) [L2βG.2, ^AcYL^βXLY^βGRR^βXPNRYLYCG-NH2] ({CH2CO}-YL[ξβ3hPhg]LY[βAla]RR[ξβ3hPhg]PNRYLYCG-NH2; thioether N-16) | 1270 fold
10 | CC(C)[C@@H]1NC(=O)[C@H](CCCNC(=N)N)NC(=O)[C@H](Cc2ccc(O)cc2)NC(=O)[C@H](C(C)C)NC(=O)[C@H](C(C)C)NC(=O)[C@H](CCCNC(=N)N)NC(=O)[C@H](CC(=O)O)NC(=O)[C@H](CC(=O)O)NC(=O)CCNC(=O)[C@H](Cc2ccc(O)cc2)NC(=O)[C@H](Cc2ccc(O)cc2)NC(=O)[C@H](Cc2ccccc2)NC(=O)[C@@H](Cc2ccc(O)cc2)NC(=O)CSC[C@@H](C(=O)NCC(N)=O)NC(=O)CCNC1=O [D4βG] ({CH2CO}-[dY]FYY[βAla]DDRVVYRV[βAla]CG-NH2; thioether N-15) | 2.2 fold

Target: hEGFR (Homo sapiens, UniProt P00533)
Sequence (P00533 25-1210): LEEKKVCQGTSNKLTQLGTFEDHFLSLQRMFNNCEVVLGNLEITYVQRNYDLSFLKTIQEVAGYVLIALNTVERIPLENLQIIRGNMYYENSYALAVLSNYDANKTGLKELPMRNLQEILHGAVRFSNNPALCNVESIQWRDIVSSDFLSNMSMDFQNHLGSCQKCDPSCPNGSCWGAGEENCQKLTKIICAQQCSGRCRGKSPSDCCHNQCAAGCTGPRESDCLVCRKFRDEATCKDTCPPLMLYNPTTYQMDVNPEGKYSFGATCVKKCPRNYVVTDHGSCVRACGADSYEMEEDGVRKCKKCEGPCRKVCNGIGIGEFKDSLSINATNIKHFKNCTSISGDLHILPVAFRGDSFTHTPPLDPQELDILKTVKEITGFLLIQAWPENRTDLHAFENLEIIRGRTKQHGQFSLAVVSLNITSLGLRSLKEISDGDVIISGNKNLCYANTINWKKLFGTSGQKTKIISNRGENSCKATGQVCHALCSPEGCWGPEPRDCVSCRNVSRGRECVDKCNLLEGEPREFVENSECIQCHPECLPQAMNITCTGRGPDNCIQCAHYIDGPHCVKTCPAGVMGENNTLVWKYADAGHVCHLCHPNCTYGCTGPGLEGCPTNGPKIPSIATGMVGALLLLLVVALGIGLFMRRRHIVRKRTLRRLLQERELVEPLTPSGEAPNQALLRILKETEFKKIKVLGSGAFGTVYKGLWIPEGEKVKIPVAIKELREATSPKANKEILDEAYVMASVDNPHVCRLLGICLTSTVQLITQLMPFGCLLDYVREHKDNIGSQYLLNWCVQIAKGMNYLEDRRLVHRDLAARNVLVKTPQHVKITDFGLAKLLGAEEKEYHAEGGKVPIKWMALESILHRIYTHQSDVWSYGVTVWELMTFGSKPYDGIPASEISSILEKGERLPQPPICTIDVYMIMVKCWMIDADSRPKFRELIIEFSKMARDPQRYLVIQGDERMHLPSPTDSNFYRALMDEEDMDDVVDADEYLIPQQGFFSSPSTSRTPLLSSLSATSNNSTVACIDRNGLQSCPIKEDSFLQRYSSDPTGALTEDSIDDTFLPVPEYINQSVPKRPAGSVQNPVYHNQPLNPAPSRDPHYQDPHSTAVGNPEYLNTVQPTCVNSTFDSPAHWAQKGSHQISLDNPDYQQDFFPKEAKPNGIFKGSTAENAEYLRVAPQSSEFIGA
Experiment: Binding kinetics analysis by surface plasmon resonance
Conditions: KD compared with 2D and 18D

Row | SMILES | fold stronger binding affinity in comparison with 2D and 18D
11 | CC(C)[C@@H]1NC(=O)[C@H](CCCNC(=N)N)NC(=O)[C@H](Cc2ccc(O)cc2)NC(=O)[C@H](C(C)C)NC(=O)[C@H](C(C)C)NC(=O)[C@H](CCCNC(=N)N)NC(=O)[C@H](CC(=O)O)NC(=O)[C@H](CC(=O)O)NC(=O)CCNC(=O)[C@H](Cc2ccc(O)cc2)NC(=O)[C@H](Cc2ccc(O)cc2)NC(=O)[C@H](Cc2ccccc2)NC(=O)[C@@H](Cc2ccc(O)cc2)NC(=O)CSC[C@@H](C(=O)NCC(N)=O)NC(=O)CC(c2ccccc2)NC1=O (stereo partly drawn) [D4β] ({CH2CO}-[dY]FYY[βAla]DDRVVYRV[ξβ3hPhg]CG-NH2; thioether N-15) | approximately 10 fold
12 | CC(C)C[C@@H]1NC(=O)CC(c2ccccc2)NC(=O)[C@H](CC(C)C)NC(=O)[C@H](Cc2ccc(O)cc2)NC(=O)CSC[C@@H](C(=O)NCC(N)=O)NC(=O)[C@H](Cc2ccc(O)cc2)NC(=O)[C@H](CC(C)C)NC(=O)[C@H](Cc2ccc(O)cc2)NC(=O)[C@H](CCCNC(=N)N)NC(=O)[C@H](CC(N)=O)NC(=O)[C@@H]2CCCN2C(=O)CC(c2ccccc2)NC(=O)[C@H](CCCNC(=N)N)NC(=O)[C@H](CCCNC(=N)N)NC(=O)CC(c2ccccc2)NC(=O)[C@H](Cc2ccc(O)cc2)NC1=O (stereo partly drawn) [L2β, ^AcYL^βXLY^βXRR^βXPNRYLYCG-NH2] ({CH2CO}-YL[ξβ3hPhg]LY[ξβ3hPhg]RR[ξβ3hPhg]PNRYLYCG-NH2; thioether N-16) | approximately 10 fold

Source: article PMC9563295 (Journal of the American Chemical Society, 2022)
